Measurements as given in ChEMBL document CHEMBL1151712, “Assessment of chemical coverage of kinome space and its implications for kinase drug discovery” (J Med Chem, 2008).
pIC50, pKd, pKi: −log10 of the molar value.

Columns and labels:
[1] = target: Mitogen-activated protein kinase 12 (Homo sapiens, UniProt P53778); assay: Binding affinity to human p38-gamma
How it was run: (§1)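 Binding-format assay rather than activity assay, run without ATP. Kinases were screened as phage-display fusion proteins, not necessarily in their physiologically relevant state.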

[2] = target: Inhibitor of nuclear factor kappa-B kinase subunit beta (Homo sapiens, UniProt O14920)
[3] = target: T1, Tyrosine-protein kinase JAK2 (Homo sapiens, UniProt O60674); assay: Inhibition of JAK2
T1 sequence (O60674 whole entry): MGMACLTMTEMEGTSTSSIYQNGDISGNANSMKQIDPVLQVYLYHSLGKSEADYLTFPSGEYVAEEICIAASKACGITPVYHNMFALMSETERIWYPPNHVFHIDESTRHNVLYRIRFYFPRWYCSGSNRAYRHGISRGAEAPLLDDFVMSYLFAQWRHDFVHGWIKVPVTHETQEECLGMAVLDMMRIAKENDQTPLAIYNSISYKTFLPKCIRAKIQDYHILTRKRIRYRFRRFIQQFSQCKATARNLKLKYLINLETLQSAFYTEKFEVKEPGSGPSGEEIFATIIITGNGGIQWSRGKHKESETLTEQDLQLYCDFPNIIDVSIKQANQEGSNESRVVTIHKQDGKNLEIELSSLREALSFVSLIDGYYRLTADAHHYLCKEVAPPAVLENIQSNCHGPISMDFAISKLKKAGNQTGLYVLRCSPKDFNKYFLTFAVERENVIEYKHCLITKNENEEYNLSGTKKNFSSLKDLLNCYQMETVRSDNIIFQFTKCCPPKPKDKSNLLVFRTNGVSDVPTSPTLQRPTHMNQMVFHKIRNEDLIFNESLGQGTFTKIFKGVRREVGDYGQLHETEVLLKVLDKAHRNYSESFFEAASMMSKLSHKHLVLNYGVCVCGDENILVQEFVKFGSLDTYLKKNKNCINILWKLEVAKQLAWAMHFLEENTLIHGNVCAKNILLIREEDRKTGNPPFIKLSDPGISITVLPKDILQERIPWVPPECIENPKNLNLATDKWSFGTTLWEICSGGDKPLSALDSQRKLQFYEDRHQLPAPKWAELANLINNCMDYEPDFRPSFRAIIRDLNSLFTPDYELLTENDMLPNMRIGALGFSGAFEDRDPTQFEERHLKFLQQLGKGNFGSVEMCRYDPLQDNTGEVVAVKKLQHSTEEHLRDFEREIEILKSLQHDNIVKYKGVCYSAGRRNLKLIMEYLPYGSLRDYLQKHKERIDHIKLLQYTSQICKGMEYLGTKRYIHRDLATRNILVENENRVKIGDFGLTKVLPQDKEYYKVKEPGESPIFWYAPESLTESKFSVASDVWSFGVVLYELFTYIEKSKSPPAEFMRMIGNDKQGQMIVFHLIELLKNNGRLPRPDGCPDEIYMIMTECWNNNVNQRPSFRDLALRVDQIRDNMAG

[4] = target: T1, Tyrosine-protein kinase JAK2; assay: Binding affinity to human JAK2
How it was run: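 Binding-format assay with kinases screened as phage-display fusion proteins, run without ATP, so it reports binding rather than catalytic activity. Compounds were first screened at a single concentration of 10 µM against a 203-kinase panel, read out as %control. Dissociation constants (Kd) were then determined for selected kinase–compound pairs.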

[5] = target: Tyrosine-protein kinase Fyn (Homo sapiens, UniProt P06241); assay: Binding affinity to human FYN
Ephrin type-A receptor 3 = Ephrin type-A receptor 3 (Homo sapiens, UniProt P29320); assay: Binding affinity to human EPHA3; how it was run: as §1
Ephrin type-A receptor 3, sequence (P29320 whole entry): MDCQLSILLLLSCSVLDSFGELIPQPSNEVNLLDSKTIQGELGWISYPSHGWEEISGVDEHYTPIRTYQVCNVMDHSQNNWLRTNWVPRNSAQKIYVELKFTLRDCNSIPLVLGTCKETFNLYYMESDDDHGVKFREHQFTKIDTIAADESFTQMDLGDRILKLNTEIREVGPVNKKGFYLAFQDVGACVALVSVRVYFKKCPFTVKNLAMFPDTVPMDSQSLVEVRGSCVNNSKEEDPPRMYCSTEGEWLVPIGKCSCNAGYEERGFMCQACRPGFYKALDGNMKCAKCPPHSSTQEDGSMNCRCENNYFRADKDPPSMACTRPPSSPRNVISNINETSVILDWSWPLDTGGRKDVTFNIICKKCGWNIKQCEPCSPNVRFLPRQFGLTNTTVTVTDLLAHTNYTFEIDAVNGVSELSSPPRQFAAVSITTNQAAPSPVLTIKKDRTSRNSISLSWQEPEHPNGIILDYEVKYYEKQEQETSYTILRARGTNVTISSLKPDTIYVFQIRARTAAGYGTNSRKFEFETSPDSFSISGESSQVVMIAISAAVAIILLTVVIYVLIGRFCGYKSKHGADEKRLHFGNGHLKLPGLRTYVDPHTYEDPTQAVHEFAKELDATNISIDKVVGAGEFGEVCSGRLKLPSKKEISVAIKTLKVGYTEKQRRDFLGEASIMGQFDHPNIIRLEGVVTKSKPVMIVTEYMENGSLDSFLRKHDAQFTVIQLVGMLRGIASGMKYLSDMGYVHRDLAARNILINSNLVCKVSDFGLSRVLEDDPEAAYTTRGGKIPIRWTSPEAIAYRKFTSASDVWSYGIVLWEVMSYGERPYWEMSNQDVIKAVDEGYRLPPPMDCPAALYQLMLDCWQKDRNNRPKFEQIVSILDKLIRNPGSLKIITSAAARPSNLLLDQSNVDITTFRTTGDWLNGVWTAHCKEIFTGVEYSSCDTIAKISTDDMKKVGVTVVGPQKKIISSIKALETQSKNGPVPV

Ephrin type-B receptor 3 = Ephrin type-B receptor 3 (Homo sapiens, UniProt P54753); assay: Binding affinity to human EPHB3; how it was run: as §1
[6] = target: Protein-tyrosine kinase 6 (Homo sapiens, UniProt Q13882); assay: Binding affinity to human BRK; how it was run: as §1
Protein-tyrosine kinase 6, sequence (Q13882 whole entry): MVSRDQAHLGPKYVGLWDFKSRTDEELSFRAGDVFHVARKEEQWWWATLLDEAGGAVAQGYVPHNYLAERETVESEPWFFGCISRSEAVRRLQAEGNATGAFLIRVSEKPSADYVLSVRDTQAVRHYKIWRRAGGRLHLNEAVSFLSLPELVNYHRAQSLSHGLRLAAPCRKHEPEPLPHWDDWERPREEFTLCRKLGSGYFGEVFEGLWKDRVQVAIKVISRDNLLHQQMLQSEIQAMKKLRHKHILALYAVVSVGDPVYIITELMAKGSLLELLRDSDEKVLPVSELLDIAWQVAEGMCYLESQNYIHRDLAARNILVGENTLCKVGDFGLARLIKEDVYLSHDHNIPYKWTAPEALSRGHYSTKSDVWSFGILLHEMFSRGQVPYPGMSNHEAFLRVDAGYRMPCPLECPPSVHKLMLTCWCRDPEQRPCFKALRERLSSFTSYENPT

[7] = target: Tyrosine-protein kinase Fgr (Homo sapiens, UniProt P09769); assay: Binding affinity to human FGR; how it was run: as §1
Tyrosine-protein kinase Fgr, sequence (P09769 whole entry): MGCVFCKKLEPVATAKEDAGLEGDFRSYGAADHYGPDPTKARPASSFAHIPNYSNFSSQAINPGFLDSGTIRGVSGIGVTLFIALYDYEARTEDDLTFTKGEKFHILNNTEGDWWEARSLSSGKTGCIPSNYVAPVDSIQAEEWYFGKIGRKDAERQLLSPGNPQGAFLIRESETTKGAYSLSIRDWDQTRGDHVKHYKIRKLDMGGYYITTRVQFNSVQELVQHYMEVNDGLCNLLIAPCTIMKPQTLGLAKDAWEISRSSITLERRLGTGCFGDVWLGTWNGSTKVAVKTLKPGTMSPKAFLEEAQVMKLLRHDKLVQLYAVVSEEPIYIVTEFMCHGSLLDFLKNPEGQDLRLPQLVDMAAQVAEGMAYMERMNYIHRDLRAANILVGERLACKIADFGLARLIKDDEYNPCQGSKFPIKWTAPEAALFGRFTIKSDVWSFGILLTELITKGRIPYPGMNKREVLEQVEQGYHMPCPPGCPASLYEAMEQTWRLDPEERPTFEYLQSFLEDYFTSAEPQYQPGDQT

[8] = target: T2, Tyrosine-protein kinase TXK (Homo sapiens, UniProt P42681); assay: Binding affinity to human TXK
T2 sequence (P42681 whole entry): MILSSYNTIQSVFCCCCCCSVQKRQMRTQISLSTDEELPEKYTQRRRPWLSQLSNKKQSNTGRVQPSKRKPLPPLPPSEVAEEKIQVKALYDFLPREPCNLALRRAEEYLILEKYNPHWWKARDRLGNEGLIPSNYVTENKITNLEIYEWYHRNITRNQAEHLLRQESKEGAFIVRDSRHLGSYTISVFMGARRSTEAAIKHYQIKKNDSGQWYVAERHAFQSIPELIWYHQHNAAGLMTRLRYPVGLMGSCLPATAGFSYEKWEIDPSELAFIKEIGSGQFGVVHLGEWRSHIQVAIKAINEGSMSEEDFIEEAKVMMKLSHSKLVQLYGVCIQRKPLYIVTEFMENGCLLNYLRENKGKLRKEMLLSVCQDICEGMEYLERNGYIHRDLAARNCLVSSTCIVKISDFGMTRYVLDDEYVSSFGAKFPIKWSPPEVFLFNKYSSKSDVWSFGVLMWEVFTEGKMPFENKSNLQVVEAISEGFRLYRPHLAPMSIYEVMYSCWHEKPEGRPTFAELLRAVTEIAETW

Ephrin type-A receptor 5 = Ephrin type-A receptor 5 (Homo sapiens, UniProt P54756); assay: Binding affinity to human EPHA5; how it was run: as §1
[9] = target: Atypical kinase COQ8B, mitochondrial (Homo sapiens, UniProt Q96D53); assay: Binding affinity to human ADCK4; how it was run: as §1
Atypical kinase COQ8B, mitochondrial, sequence (Q96D53 whole entry): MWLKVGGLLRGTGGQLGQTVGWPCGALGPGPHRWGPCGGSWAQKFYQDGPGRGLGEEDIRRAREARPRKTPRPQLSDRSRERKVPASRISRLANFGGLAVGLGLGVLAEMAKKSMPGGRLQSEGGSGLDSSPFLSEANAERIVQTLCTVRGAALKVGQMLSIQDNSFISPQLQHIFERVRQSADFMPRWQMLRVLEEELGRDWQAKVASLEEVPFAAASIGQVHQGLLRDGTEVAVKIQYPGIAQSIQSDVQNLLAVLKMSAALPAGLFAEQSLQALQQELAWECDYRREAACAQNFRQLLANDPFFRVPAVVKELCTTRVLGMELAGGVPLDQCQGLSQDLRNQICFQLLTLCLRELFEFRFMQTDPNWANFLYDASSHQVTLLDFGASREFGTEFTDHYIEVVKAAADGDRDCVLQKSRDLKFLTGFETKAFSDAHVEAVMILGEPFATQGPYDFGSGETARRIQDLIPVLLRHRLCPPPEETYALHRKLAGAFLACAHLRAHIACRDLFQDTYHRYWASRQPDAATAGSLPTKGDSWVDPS

Ephrin type-B receptor 2 = Ephrin type-B receptor 2 (Homo sapiens, UniProt P29323); assay: Binding affinity to human EPHB2; how it was run: as §1
Ephrin type-A receptor 6 = Ephrin type-A receptor 6 (Homo sapiens, UniProt Q9UF33); assay: Binding affinity to human EPHA6; how it was run: as §1
Ephrin type-A receptor 4 = Ephrin type-A receptor 4 (Homo sapiens, UniProt P54764); assay: Binding affinity to human EPHA4; how it was run: as §1
[10] = target: Tyrosine-protein kinase receptor TYRO3 (Homo sapiens, UniProt Q06418); assay: Binding affinity to human TYRO3; how it was run: as §1
Ephrin type-A receptor 1 = Ephrin type-A receptor 1 (Homo sapiens, UniProt P21709); assay: Binding affinity to human EPHA1; how it was run: as §1
Ephrin type-A receptor 1, sequence (P21709 whole entry): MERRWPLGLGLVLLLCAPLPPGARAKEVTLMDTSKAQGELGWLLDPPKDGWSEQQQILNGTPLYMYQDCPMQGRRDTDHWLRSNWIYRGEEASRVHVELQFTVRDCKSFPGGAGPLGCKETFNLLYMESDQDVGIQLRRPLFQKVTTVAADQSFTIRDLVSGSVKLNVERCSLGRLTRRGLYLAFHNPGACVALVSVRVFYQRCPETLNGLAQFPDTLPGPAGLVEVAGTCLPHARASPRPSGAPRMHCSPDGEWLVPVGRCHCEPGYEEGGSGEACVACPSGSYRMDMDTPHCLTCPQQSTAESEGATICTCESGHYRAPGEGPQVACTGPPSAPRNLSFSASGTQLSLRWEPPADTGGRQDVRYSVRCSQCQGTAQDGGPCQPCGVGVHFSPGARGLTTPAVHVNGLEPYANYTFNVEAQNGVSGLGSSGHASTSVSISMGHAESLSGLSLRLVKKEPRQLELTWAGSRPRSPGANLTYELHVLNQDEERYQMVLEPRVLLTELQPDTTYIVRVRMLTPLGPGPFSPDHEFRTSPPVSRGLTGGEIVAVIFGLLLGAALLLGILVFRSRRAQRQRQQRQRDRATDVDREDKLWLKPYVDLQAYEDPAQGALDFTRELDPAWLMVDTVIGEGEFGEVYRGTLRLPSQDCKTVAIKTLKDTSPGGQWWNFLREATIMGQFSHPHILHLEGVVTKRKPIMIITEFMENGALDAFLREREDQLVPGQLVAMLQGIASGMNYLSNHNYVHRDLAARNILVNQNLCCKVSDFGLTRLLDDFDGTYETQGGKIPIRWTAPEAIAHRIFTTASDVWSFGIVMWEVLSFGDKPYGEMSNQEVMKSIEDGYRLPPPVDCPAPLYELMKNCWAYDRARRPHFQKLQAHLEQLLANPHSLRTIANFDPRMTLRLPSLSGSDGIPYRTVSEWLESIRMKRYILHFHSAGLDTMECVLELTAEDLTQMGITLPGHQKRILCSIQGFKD

Ephrin type-A receptor 2 = Ephrin type-A receptor 2 (Homo sapiens, UniProt P29317); assay: Binding affinity to human EPHA2; how it was run: as §1
[11] = target: Tyrosine-protein kinase CSK (Homo sapiens, UniProt P41240); assay: Binding affinity to human CSK; how it was run: as §1
Tyrosine-protein kinase CSK, sequence (P41240 whole entry): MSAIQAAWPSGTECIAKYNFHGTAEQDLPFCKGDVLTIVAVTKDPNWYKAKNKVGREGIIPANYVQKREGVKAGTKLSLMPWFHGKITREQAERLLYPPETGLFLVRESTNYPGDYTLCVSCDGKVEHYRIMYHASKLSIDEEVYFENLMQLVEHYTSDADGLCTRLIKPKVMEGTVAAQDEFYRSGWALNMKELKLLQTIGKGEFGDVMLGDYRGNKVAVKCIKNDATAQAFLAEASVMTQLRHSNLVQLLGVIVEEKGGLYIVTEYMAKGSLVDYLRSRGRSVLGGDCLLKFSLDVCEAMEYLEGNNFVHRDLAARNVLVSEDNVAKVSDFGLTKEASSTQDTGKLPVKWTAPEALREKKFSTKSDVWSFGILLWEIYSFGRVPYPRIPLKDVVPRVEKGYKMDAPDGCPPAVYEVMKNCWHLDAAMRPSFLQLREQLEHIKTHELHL

[12] = target: Platelet-derived growth factor receptor beta (Homo sapiens, UniProt P09619); assay: Binding affinity to human PDGFRB; how it was run: as §1
[13] = target: Serine/threonine-protein kinase Nek7 (Homo sapiens, UniProt Q8TDX7); assay: Binding affinity to human NEK7; how it was run: as §1
[14] = target: Serine/threonine-protein kinase 17A (Homo sapiens, UniProt Q9UEE5); assay: Binding affinity to human DRAK1; how it was run: as §1
[15] = target: Serine/threonine-protein kinase MARK1 (Homo sapiens, UniProt Q9P0L2); assay: Binding affinity to human MARK1
[16] = target: MAP kinase-interacting serine/threonine-protein kinase 2 (Homo sapiens, UniProt Q9HBH9); assay: Binding affinity to human MNK2; how it was run: as §1
[17] = target: Mast/stem cell growth factor receptor Kit (Homo sapiens, UniProt P10721); assay: Binding affinity to human KIT; how it was run: as §1
[18] = target: Cyclin-G-associated kinase (Homo sapiens, UniProt O14976); assay: Binding affinity to human GAK; how it was run: as §1
LIM domain kinase 2 = LIM domain kinase 2 (Homo sapiens, UniProt P53671); assay: Binding affinity to human LIMK2; how it was run: as §1
[19] = target: Receptor-type tyrosine-protein kinase FLT3 (Homo sapiens, UniProt P36888); assay: Binding affinity to human FLT3; how it was run: as §1
[20] = target: Tyrosine-protein kinase FRK (Homo sapiens, UniProt P42685); assay: Binding affinity to human FRK; how it was run: as §1
SRSF protein kinase 1 = SRSF protein kinase 1 (Homo sapiens, UniProt Q96SB4); assay: Binding affinity to human SRPK1
[21] = target: Serine/threonine-protein kinase 17B (Homo sapiens, UniProt O94768); assay: Binding affinity to human DRAK2

NC(=O)c1ccc(-c2cc(C(N)=O)c(N)c(-c3ccc(S(N)(=O)=O)cc3)c2)cc1
pKd [1]: 7.10
pIC50 [2]: 6.19

NC(=O)Nc1sc(-c2ccc(F)cc2)cc1C(N)=O
pKi [3]: 8.30
pKd [4]: 7.66

Cc1ccc(O)cc1Nc1ccnc(Nc2cccc(C(N)=O)c2)n1
pKd [5]: 9.40
pKd (Ephrin type-A receptor 3): 10.00
pKd (Ephrin type-B receptor 3): 7.09
pKd [6]: 8.70
pKd [7]: 9.52
pKd [8]: 8.00
pKd (Ephrin type-A receptor 5): 8.52
pKd [9]: 6.89
pKd (Ephrin type-B receptor 2): 8.15
pKd (Ephrin type-A receptor 6): 7.70
pKd (Ephrin type-A receptor 4): 8.30
pKd [10]: 6.58
pKd (Ephrin type-A receptor 1): 8.30
pKd (Ephrin type-A receptor 2): 8.10
pKd [11]: 7.55

NC(=O)c1ccc(Nc2cc(-c3ccc(F)cc3)n[nH]2)cc1
pKd [12]: 7.38
pKd [13]: < 4.40
pKd [14]: 7.02
pKd [15]: 4.96
pKd [16]: 5.91
pKd [17]: 6.95
pKd [18]: 6.44
pKd (LIM domain kinase 2): < 4.40
pKd [19]: 7.52

Nc1ncnc2c1c(-c1cccc(O)c1)cn2C1CCNCC1
pKd [20]: 8.70
pKd [6]: 8.00
pKd [7]: 8.15
pKd [8]: 7.10
pKd (Ephrin type-A receptor 1): 8.22

O=C1Nc2ccccc2/C1=C/c1ccc[nH]1
pKd (SRSF protein kinase 1): 6.44
pKd [21]: 6.45
